Experimental data as given in paper PMC5447658 (Translational Oncology, 2017).

Tests used:
[1] = molecular target: HER2 (SKBR3 cells) (Homo sapiens, UniProt P04626); assay: In vitro receptor competitive binding assay; conditions: TP1623 0-500 nmol/L, 30 minutes at 4°C, then tracer 2 h at 4°C
Procedure, shortened: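 SKBR3 cells at 2–4 × 10^4/well were seeded the day before. Unlabelled test compound was added at 0, 1, 5, 25, 50 and 500 nmol/L final, in triplicate, for 30 min at 4°C. 99mTc tracer (462 KBq/0.1 μg) followed for 2 h at 4°C. Cells were washed three times in ice-cold PBS, trypsin-digested and gamma-counted. Count was plotted against competitor concentration.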

[2] = test system: HER2; conditions: cited from earlier work

Sequence | competitive inhibition of binding of 99mTc-TP1623 to HER2 [1] | affinity for HER2 [2]
G (D) AGG-Aba-YCFPDEEGACY-NH2 [TP1623] | could competitively inhibit the binding | –
YCFPDEEGACY | – | high affinity
